Data published in ChEMBL document CHEMBL1156226, “Synthesis and structure-activity relationship studies of peptidomimetic PKB/Akt inhibitors: the significance of backbone interactions” (Bioorg Med Chem, 2010).
pIC50: −log10 of the molar value. Peptide text beside a SMILES is read from it.

Tests used:
[1] = biological target: T1, RAC-alpha serine/threonine-protein kinase (Homo sapiens, UniProt P31749); assay: Inhibition of PKB at 20 uM by radioactive kinase assay relative to control
Method in brief: (§1)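 PKB/Akt enzyme HisAPHPKBEEEFlag, partly purified in one step on Ni-NTA agarose. The radioactive kinase reaction contains 50 mM Hepes pH 7.4, 0.1 mM EGTA, 0.1% 2-mercaptoethanol, 10 mM magnesium acetate, 3 uM RPRTSSF peptide substrate, 10 uM [γ32P]ATP and 0.005 units enzyme. Inhibition is given as percent reduction of activity against a no-inhibitor control. IC50 values, with 95% confidence ranges, come from curve fitting.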

[2] = biological target: T1, RAC-alpha serine/threonine-protein kinase; assay: Inhibition of PKB at 5 uM by radioactive kinase assay relative to control; method in brief: as §1
[3] = biological target: T1, RAC-alpha serine/threonine-protein kinase; assay: Inhibition of PKB by radioactive kinase assay; method in brief: as §1
[4] = Stability in presence of trypsin and chymotrypsin assessed as peptide degradation at 1 mM within 30 mins by HPLC; format: ADME; conditions: isolated protein, 0.5 h, 1000 µM
Method in brief: (§2)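 Peptide at 1 mM in 200 mM NH4HCO3, pH 8, is mixed with porcine pancreatic trypsin plus chymotrypsin (2.5 mg/ml solution) and incubated at 37 °C. Samples are taken every 30 min and quenched with 2% TFA/30% acetonitrile in water. Degradation is followed by HPLC and MALDI-TOF MS.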

[5] = biological target: T1, RAC-alpha serine/threonine-protein kinase; assay: Inhibition of PKB at 100 uM by radioactive kinase assay relative to control; method in brief: as §1
[6] = Stability in presence of trypsin and chymotrypsin assessed as peptide degradation at 1 mM within 90 mins by HPLC; format: ADME; conditions: isolated protein, 1.5 h, 1000 µM; method in brief: as §2
[7] = Stability in presence of trypsin and chymotrypsin assessed as peptide degradation at 1 mM after 30 mins by HPLC; format: ADME; conditions: read-out: Activity; method in brief: as §2
[8] = Stability in presence of trypsin and chymotrypsin assessed as peptide degradation at 1 mM after 2 hrs by HPLC; format: ADME; conditions: isolated protein, 1000 µM; method in brief: as §2
[9] = biological target: T1, RAC-alpha serine/threonine-protein kinase; assay: Inhibition of PKB at 50 uM by radioactive kinase assay relative to control; method in brief: as §1

T1 sequence (P31749 whole entry): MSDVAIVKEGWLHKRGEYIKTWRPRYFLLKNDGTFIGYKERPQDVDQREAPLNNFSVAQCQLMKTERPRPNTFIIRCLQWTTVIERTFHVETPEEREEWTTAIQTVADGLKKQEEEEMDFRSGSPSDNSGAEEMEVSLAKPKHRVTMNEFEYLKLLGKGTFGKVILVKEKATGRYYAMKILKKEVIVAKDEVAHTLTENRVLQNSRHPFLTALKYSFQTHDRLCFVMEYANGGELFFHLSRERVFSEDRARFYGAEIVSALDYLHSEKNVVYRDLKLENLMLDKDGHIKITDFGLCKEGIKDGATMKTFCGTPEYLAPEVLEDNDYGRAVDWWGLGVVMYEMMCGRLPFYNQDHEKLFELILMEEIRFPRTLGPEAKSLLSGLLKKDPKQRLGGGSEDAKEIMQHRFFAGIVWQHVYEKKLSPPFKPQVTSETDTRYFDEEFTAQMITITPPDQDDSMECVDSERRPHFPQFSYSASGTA

Compound	inhibition [1]	inhibition [2]	pIC50 [3]	other results
CCC[C@H](NC(=O)[C@H](CCCN=C(N)N)NC(=O)[C@@H]1CCCN1C(=O)[C@@H](N)CCCN=C(N)N)C(=O)N[C@@H](Cc1ccc(O)cc1)C(=O)N[C@H](CS)C(=O)N[C@@H](CCC(C)C)C(N)=O			6.40	
CCC[C@H](NC(=O)[C@H](CCCNC(=N)N)NC(=O)[C@@H]1CCCN1C(=O)[C@H](CCCNC(=N)N)NC(=O)[C@H](CCCNC(=N)N)NC(C)=O)C(=O)N[C@@H](Cc1ccc(O)cc1)C(=O)N[C@@H](CN)C(=O)N[C@@H](CCC(C)C)C(N)=O (HELM PEPTIDE1{[ac].R.R.P.R.[Nva].Y.[NC[C@H](N[*:1])C(=O)[*:2]].[CC(C)CC[C@H](N[*:1])C(=O)[*:2]].[am]}$$$$V2.0)	94%	83%		
CCC[C@H](NC(=O)[C@H](CCCN=C(N)N)NC(=O)[C@@H]1CCCN1C(=O)[C@H](CCCN=C(N)N)NC(=O)[C@@H](N)CCCN=C(N)N)C(=O)N[C@@H](Cc1ccc(O)cc1)C(=O)N[C@@H](CN)C(=O)N[C@@H](CCC(C)C)C(N)=O			6.08	
CCC[C@H](NC(=O)[C@H](CCCN=C(N)N)NC(=O)[C@@H]1CCCN1C(=O)[C@H](CCCN=C(N)N)NC(=O)[C@H](CCCN=C(N)N)NC(C)=O)C(=O)N[C@@H](Cc1ccc(O)cc1)C(=O)N[C@@H](CN)C(=O)N[C@@H](CCC(C)C)C(N)=O (HELM PEPTIDE1{[ac].R.R.P.R.[Nva].Y.[NC[C@H](N[*:1])C(=O)[*:2]].[CC(C)CC[C@H](N[*:1])C(=O)[*:2]].[am]}$$$$V2.0)			5.93	
CCC[C@H](NC(=O)[C@H](CCCNC(=N)N)NC(=O)[C@H](C)N(C)C(=O)[C@@H](N)CCCNC(=N)N)C(=O)N[C@@H](Cc1ccc(O)cc1)C(=O)N[C@@H](CN)C(=O)N[C@@H](CCC(C)C)C(N)=O (HELM PEPTIDE1{R.[meA].R.[Nva].Y.[NC[C@H](N[*:1])C(=O)[*:2]].[CC(C)CC[C@H](N[*:1])C(=O)[*:2]].[am]}$$$$V2.0)		77%	5.69	Stability [4]: Unstable; inhibition [5]: 95%; Stability [6]: Unstable
CCC[C@H](NC(=O)[C@H](CCCNC(=N)N)NC(=O)[C@@H]1CCCN1C(=O)[C@H](CCCNC(=N)N)NC)C(=O)N[C@@H](Cc1ccc(O)cc1)C(=O)N[C@@H](CN)C(=O)N[C@@H](CCC(C)C)C(N)=O (HELM PEPTIDE1{[meR].P.R.[Nva].Y.[NC[C@H](N[*:1])C(=O)[*:2]].[CC(C)CC[C@H](N[*:1])C(=O)[*:2]].[am]}$$$$V2.0)		85%	6.04	inhibition [5]: 97%
CCC[C@H](NC(=O)[C@H](CCCNC(=N)N)NC(=O)[C@@H]1CCCN1C(=O)[C@@H](N)CCCNC(=N)N)C(=O)N[C@@H](Cc1ccc(O)cc1)C(=O)N[C@H](CS)C(=O)N[C@@H](CCC(C)C)C(N)=O		95%		inhibition [9]: 95%

Further lines, with some results ahead:

inhibition [1]	inhibition [2]	pIC50 [3]	Compound	other results
92%	73%		CCC[C@H](NC(=O)[C@H](CCCNC(=N)N)NC(=O)[C@@H]1CCCN1C(=O)[C@H](CCCNC(=N)N)NC(=O)[C@@H](N)CCCCN)C(=O)N[C@@H](Cc1ccc(O)cc1)C(=O)N[C@@H](CN)C(=O)N[C@@H](CCC(C)C)C(N)=O	
69%			CCC[C@H](NC(=O)[C@H](CCCNC(=N)N)NC(=O)[C@@H]1CCCN1C(=O)[C@H](CCCNC(=N)N)NC(=O)[C@H](N)CCCNC(=N)N)C(=O)N[C@@H](Cc1ccc(O)cc1)C(=O)N[C@@H](CN)C(=O)N[C@@H](CCC(C)C)C(=O)O	
85%	61%		CCC[C@H](NC(=O)[C@H](CCCNC(=N)N)NC(=O)[C@@H]1CCCN1C(=O)[C@H](CCCNC(=N)N)NC(=O)[C@H](CCCCN)NC(C)=O)C(=O)N[C@@H](Cc1ccc(O)cc1)C(=O)N[C@@H](CN)C(=O)N[C@@H](CCC(C)C)C(N)=O (HELM PEPTIDE1{[ac].K.R.P.R.[Nva].Y.[NC[C@H](N[*:1])C(=O)[*:2]].[CC(C)CC[C@H](N[*:1])C(=O)[*:2]].[am]}$$$$V2.0)	
3%			CCC[C@H](NC(=O)[C@H](CCCNC(=N)N)NC(=O)[C@@H]1CCCN1C(=O)[C@H](CCCNC(=N)N)NC(=O)[C@H](N)CCCCN)C(=O)N[C@@H](Cc1ccc(O)cc1)C(=O)N[C@@H](CN)C(=O)N[C@@H](CCC(C)C)C(N)=O	
46%			CCC[C@H](NC(=O)[C@H](CCCNC(=N)N)NC(=O)[C@@H]1CCCN1C(=O)[C@H](CCCNC(=N)N)NC(=O)[C@H](CCCCN)NC(C)=O)C(=O)N[C@@H](Cc1ccc(O)cc1)C(=O)N[C@@H](CN)C(=O)N[C@@H](CCC(C)C)C(=O)O (HELM PEPTIDE1{[ac].K.R.P.R.[Nva].Y.[NC[C@H](N[*:1])C(=O)[*:2]].[CC(C)CC[C@H](N[*:1])C(=O)O]}$$$$V2.0)	
96%	88%		CCC[C@H](NC(=O)[C@H](CCCNC(=N)N)NC(=O)[C@@H]1CCCN1C(=O)[C@H](CCCNC(=N)N)NC(=O)[C@@H](N)CCCNC(=N)N)C(=O)N[C@@H](Cc1ccc(O)cc1)C(=O)N[C@@H](CN)C(=O)N[C@@H](CCC(C)C)C(N)=O	
40%			CCC[C@H](NC(=O)[C@H](CCCNC(=N)N)NC(=O)[C@@H]1CCCN1C(=O)[C@H](CCCNC(=N)N)NC(=O)[C@H](N)CCCNC(=N)N)C(=O)N[C@@H](Cc1ccc(O)cc1)C(=O)N[C@@H](CN)C(=O)N[C@@H](CCC(C)C)C(N)=O	
48%			CCC[C@H](NC(=O)[C@H](CCCNC(=N)N)NC(=O)[C@@H]1CCCN1C(=O)[C@H](CCCNC(=N)N)NC(=O)[C@H](N)CCCCN)C(=O)N[C@@H](Cc1ccc(O)cc1)C(=O)N[C@@H](CN)C(=O)N[C@@H](CCC(C)C)C(=O)O	
96%	87%	6.03	CCC[C@H](NC(=O)[C@H](CCCNC(=N)N)NC(=O)[C@@H]1CCCN1C(=O)[C@@H](N)CCCNC(=N)N)C(=O)N[C@@H](Cc1ccc(O)cc1)C(=O)N[C@@H](CN)C(=O)N[C@@H](CCC(C)C)C(N)=O (HELM PEPTIDE1{R.P.R.[Nva].Y.[NC[C@H](N[*:1])C(=O)[*:2]].[CC(C)CC[C@H](N[*:1])C(=O)[*:2]].[am]}$$$$V2.0)	metabolised at 0.5 h, 1000 µM [7]: 40%; inhibition [5]: 99%; Stability [8]: Unstable; inhibition [9]: 99%
